Data: ChEMBL document CHEMBL1124527, “2(1H)-quinolinones with cardiac stimulant activity. 3. Synthesis and biological properties of 6-imidazol-1-yl derivatives” (1989)

Assays:
Canis familiaris [1] = assay: 0.125 mg/kg of compound was administered orally to conscious adult Beagle dogs and the effects on cardiac contractility was determined after 1 hr; format: functional, Canis lupus familiaris, Heart
Method in brief: (§1)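 Conscious dogs (n = 4) were dosed orally by gavage with a solution of compound. The QA interval is the time in ms from the ECG R wave to the up-stroke of the arterial pressure pulse, measured by computer. Recordings were taken every 0.16 h from 0.5 h predose to 4 h postdose. Each point is the mean of six consecutive 8-s sets. Results are the change from the mean predose value, as mean ± SEM.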

Canis familiaris [2] = assay: 0.125 mg/kg of compound was administered orally to conscious adult Beagle dogs (n=4) and the effects on cardiac contractility was determined after 3 hr; format: functional, Canis lupus familiaris, Heart; method in brief: as §1
Canis familiaris [3] = assay: Inotropic potencies relative to 4-[4-[2-(1,1-dioxo-2-isothiazolidinyl)ethyl]-1-piperidinyl]-6,7-dimethoxyquinazoline (50 ug/kg) in anesthetized dog; format: functional, Canis lupus familiaris
Method in brief: (§2)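 Dogs were anesthetized and intubated. Compound was given through a saphenous vein cannula, in 0.9% saline, 0.5 h after the standard quinazoline at 50 µg/kg, following a 0.75 h equilibration. The cycle was repeated once control levels returned, with at least 0.5 h between doses. LVP was recorded by a Millar catheter via the carotid artery and differentiated to dP/dtmax. Results are % increase in dP/dtmax, and also potency relative to the standard in the same dog: (%drug/%standard)×(dose standard/dose drug).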

Canis familiaris [4] = assay: Positive inotropic activity after intravenous administration of 10 ug/kg (dose) to anesthetized dog; format: functional, Canis lupus familiaris; method in brief: as §2
Canis familiaris [5] = assay: Positive inotropic activity after intravenous administration of 50 ug/kg (dose) to anesthetized dog; format: functional, Canis lupus familiaris; method in brief: as §2
Canis familiaris [6] = assay: 0.5 mg/kg of compound was administered orally to conscious adult Beagle dogs (n=4) and the effects on cardiac contractility was determined after 3 hr; format: functional, Canis lupus familiaris, Heart; method in brief: as §1
Canis familiaris [7] = assay: 0.5 mg/kg of compound was administered orally to conscious adult Beagle dogs and the effects on cardiac contractility was determined after 1 hr; format: functional, Canis lupus familiaris, Heart; method in brief: as §1
Canis familiaris [8] = assay: 0.25 mg/kg of compound was administered orally to conscious adult Beagle dogs (n=4) and the effects on cardiac contractility was determined after 3 hr; format: functional, Canis lupus familiaris, Heart; method in brief: as §1
Canis familiaris [9] = assay: 0.25 mg/kg of compound was administered orally to conscious adult Beagle dogs and the effects on cardiac contractility was determined after 1 hr; format: functional, Canis lupus familiaris, Heart; parameters: unit: ms; method in brief: as §1
Canis familiaris [10] = assay: Positive inotropic activity after intravenous administration of 50 ug/kg (dose) to anesthetized dogs; format: functional, Canis lupus familiaris; method in brief: as §2
Canis familiaris [11] = assay: 2.0 mg/kg of compound was administered orally to conscious adult Beagle dogs and the effects on cardiac contractility was determined after 1 hr; format: functional, Canis lupus familiaris, Heart; method in brief: as §1
Canis familiaris [12] = assay: 2.0 mg/kg of compound was administered orally to conscious adult Beagle dogs (n=4) and the effects on cardiac contractility was determined after 3 hr; format: functional, Canis lupus familiaris, Heart; method in brief: as §1
Canis familiaris [13] = assay: 0.25 mg/kg compound was administered orally to conscious adult Beagle dogs (n=4) and the effects on cardiac contractility was determined after 3 hr; format: functional, Canis lupus familiaris, Heart; method in brief: as §1
Canis familiaris [14] = assay: Positive inotropic activity after intravenous administration of 25 ug/kg (dose) to anesthetized dog; format: functional, Canis lupus familiaris
Canis familiaris [15] = assay: Positive inotropic activity after intravenous administration of 12.5 ug/kg (dose) to anesthetized dog; format: functional, Canis lupus familiaris; method in brief: as §2
Canis familiaris [16] = assay: 0.25 mg/kg of compound was administered orally to conscious adult Beagle dogs and the effects on cardiac contractility was determined after 3 hr; format: functional, Canis lupus familiaris, Heart; method in brief: as §1

| Structure (SMILES) | Relative inotropic potency (Canis familiaris [3]) | Increase in dP/dTmax (Canis familiaris [4]) | Increase in dP/dTmax (Canis familiaris [5]) | also measured |
| --- | --- | --- | --- | --- |
| Cc1cc(-n2cc(C#N)nc2C)cc2ccc(O)nc12 | 3 | 30% |  | Decrease in QA interval (Canis familiaris [1]): 15; Decrease in QA interval (Canis familiaris [2]): 15 |
| Cc1nc(C)n(-c2cc(C)c3nc(O)ccc3c2)c1S(C)(=O)=O | 0.1 |  | 5% |  |
| Cc1cn(-c2cc(C)c3nc(O)ccc3c2)c(-c2ccccc2)n1 | 0.3 |  | 15% |  |
| Cc1cc(-n2cc(C(=O)c3ccccc3)nc2C)cc2ccc(O)nc12 | 0.5 |  | 31% |  |
| CSc1c(C)nc(C)n1-c1cc(C)c2nc(O)ccc2c1 | 0.9 |  | 28% |  |
| Cc1nc(C)n(-c2cc(C)c3nc(O)ccc3c2)c1[S+](C)[O-] (stereo not given) | 0.2 |  | 7% |  |
| Cc1cn(-c2cc(C)c3nc(O)ccc3c2)c(I)n1 | 5.7 | 59% |  |  |
| CC(=O)c1nc(C)cn1-c1cc(C)c2nc(O)ccc2c1 | 0.3 |  | 15% |  |
| Cc1nc(C)n(-c2cc(C)c3nc(O)ccc3c2)c1I | 0.5 |  | 17% |  |
| Cc1cc(-n2cc(-c3ccccc3)nc2C)cc2ccc(O)nc12 | 2.4 | 15% |  | Decrease in QA interval (Canis familiaris [6]): 10; Decrease in QA interval (Canis familiaris [7]): 13 |
| Cc1cn(-c2cc(C)c3nc(O)ccc3c2)c(C#N)n1 | 4.1 | 53% |  | Decrease in QA interval (Canis familiaris [8]): 15; Decrease in QA interval (Canis familiaris [9]): 15 |
| Cc1cc(-n2cc(Cl)nc2C)cc2ccc(O)nc12 | 5.6 | 50% |  |  |
| Cc1nc(C)n(-c2cc(C)c3nc(O)ccc3c2)c1Br | 0.7 |  |  | Increase in dP/dTmax (Canis familiaris [10]): 26%; Decrease in QA interval (Canis familiaris [11]): 12; Decrease in QA interval (Canis familiaris [12]): 13 |
| Cc1cc(-n2cc(I)nc2C)cc2ccc(O)nc12 | 2.6 | 11% |  |  |
| CCC(=O)c1cn(-c2cc(C)c3nc(O)ccc3c2)c(C)n1 | 0.9 |  | 29% |  |
| CC(=O)c1c(C)nc(C)n1-c1cc(C)c2nc(O)ccc2c1 | 0.4 |  | 16% | Decrease in QA interval (Canis familiaris [11]): 6; Decrease in QA interval (Canis familiaris [12]): 10 |
| CC(=O)c1cn(-c2cc(C)c3nc(O)ccc3c2)c(C)n1 | 2.6 | 36% |  | Decrease in QA interval (Canis familiaris [8]): 19; Decrease in QA interval (Canis familiaris [9]): 17 |
| CSc1cn(-c2cc(C)c3nc(O)ccc3c2)c(C)n1 | 5 | 53% |  |  |
| Cc1cc(-n2cc([S+](C)[O-])nc2C)cc2ccc(O)nc12 (stereo not given) | 0.7 |  | 65% |  |
| Cc1cc(-n2cc(C(=O)C(C)C)nc2C)cc2ccc(O)nc12 | 0.6 |  | 24% |  |
| Cc1nc(C)n(-c2cc(C)c3nc(O)ccc3c2)c1C#N | 1.1 |  | 70% | Decrease in QA interval (Canis familiaris [8]): 15; Decrease in QA interval (Canis familiaris [9]): 11 |
| Cc1cc(-n2cc(S(C)(=O)=O)nc2C)cc2ccc(O)nc12 | 0.3 |  | 25% |  |
| Cc1nc(C)n(-c2cc(C)c3nc(O)ccc3c2)c1Cl | 2.9 | 32% |  | Decrease in QA interval (Canis familiaris [1]): 12; Decrease in QA interval (Canis familiaris [2]): 10 |
| Cc1[nH]c(=O)c(C#N)cc1-c1ccncc1 [MILRINONE] | 1.6 |  |  | Decrease in QA interval (Canis familiaris [9]): 13; Decrease in QA interval (Canis familiaris [13]): 7; Increase in dP/dTmax (Canis familiaris [14]): 46% |
| Cc1cn(-c2cc(C)c3[nH]c(=O)ccc3c2)c(C)n1 [NANTERINONE] | 7.6 |  |  | Decrease in QA interval (Canis familiaris [9]): 16; Increase in dP/dTmax (Canis familiaris [15]): 40%; Decrease in QA interval (Canis familiaris [16]): 17 |
